Assay results as given in ChEMBL document CHEMBL1135973, “Synthesis and structure-activity relationships of 6,7-benzomorphan derivatives as use-dependent sodium channel blockers for the treatment of stroke” (J Med Chem, 2002).

Key:
[1] = molecular target: T1, Sodium channel alpha subunits; brain (Types I, II, III) (Rattus norvegicus, UniProt P04775+P04774+P08104); experiment: Displacement of [3H]BTX from sodium channel of rat cerebral cortex synaptosomes; type: subcellular
Procedure, shortened: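 Synaptosomal membranes from rat cerebral cortex incubated 1 h at 37 °C with 1 nmol/L [3H]BTX-B in choline Cl/HEPES-Tris buffer pH 7.4 containing glucose, KCl and MgSO4, plus scorpion venom. Nonspecific binding defined with 100 μmol/L aconitine. Stopped by vacuum filtration through glass fiber and two buffer washes.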

Mus musculus [2] = species: Mus musculus; experiment: Ability to block convulsions in the maximal electroshock test (MES) in mice; type: functional
Procedure, shortened: (§1)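 Male OF1 mice, groups of 10, given several doses sc; electroshock 20 mA/50 Hz/200 ms through eye electrodes 15 min after injection. Score is the percentage of animals free of tonic convulsions. ID50 for inhibition of tonic seizures obtained by log-probit analysis over three to four doses.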

[3] = molecular target: T1, Sodium channel alpha subunits; brain (Types I, II, III); experiment: Inhibitory effect against veratridine-induced glutamate release from rat brain slices; type: functional
Procedure, shortened: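 Cross-chopped 0.2 mm slices of Chbb:Thom rat cortex or striatum preincubated 45 min at 37 °C in oxygenated Krebs–Henseleit buffer pH 7.4 with glucose, EDTA and ascorbate. Then 15 min with or without 3 μM veratridine, drug present throughout. After centrifugation, supernatant glutamate measured by HPLC with fluorimetric detection; protein by Coomassie.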

[4] = molecular target: T2, Sodium channel alpha subunits; brain (Types I, II, III) (Rattus norvegicus) (UniProt P04775+P04774+P08104); experiment: Percent inhibition of [3H]BTX displacement at 10000 nmol/L; type: protein assay
[5] = molecular target: T2, Sodium channel alpha subunits; brain (Types I, II, III) (Rattus norvegicus); experiment: Percent inhibition of veratridine-induced glutamate release in rat brain slices at 10000 nmol/L; type: functional, tissue-based
[6] = molecular target: T3, Voltage-gated L-type calcium channel (Rattus norvegicus, UniProt P22002+Q02485+P27732); experiment: Displacement of diltiazem from L-type calcium channel binding site; type: protein assay
[7] = molecular target: T1, Sodium channel alpha subunits; brain (Types I, II, III); experiment: Displacement of [3H]-TTX from sodium channel of rat cerebral cortex synaptosomes; type: subcellular
[8] = molecular target: T3, Voltage-gated L-type calcium channel; experiment: Displacement of DHP from L-type calcium channel binding site; type: protein assay
[9] = molecular target: T3, Voltage-gated L-type calcium channel; experiment: Displacement of verapamil from L-type calcium channel binding site; type: protein assay
Mus musculus [10] = species: Mus musculus; experiment: Percent of mice that did not develop tonic convulsion in the maximal electroshock test (MES); type: functional; procedure, shortened: as §1
Mus musculus [11] = species: Mus musculus; experiment: Ability to block convulsions in the maximal electroshock test(MES) in mice; type: functional; settings: read-out: ID50 (the source's name); procedure, shortened: as §1
[12] = molecular target: T3, Voltage-gated L-type calcium channel; experiment: Displacement of dihydropyridine (DHP) from the L-type calcium channel binding site; type: protein assay
[13] = read-out: ID50 (the source's name)

T2 sequence (P04775 whole entry, looked up, other chains not shown): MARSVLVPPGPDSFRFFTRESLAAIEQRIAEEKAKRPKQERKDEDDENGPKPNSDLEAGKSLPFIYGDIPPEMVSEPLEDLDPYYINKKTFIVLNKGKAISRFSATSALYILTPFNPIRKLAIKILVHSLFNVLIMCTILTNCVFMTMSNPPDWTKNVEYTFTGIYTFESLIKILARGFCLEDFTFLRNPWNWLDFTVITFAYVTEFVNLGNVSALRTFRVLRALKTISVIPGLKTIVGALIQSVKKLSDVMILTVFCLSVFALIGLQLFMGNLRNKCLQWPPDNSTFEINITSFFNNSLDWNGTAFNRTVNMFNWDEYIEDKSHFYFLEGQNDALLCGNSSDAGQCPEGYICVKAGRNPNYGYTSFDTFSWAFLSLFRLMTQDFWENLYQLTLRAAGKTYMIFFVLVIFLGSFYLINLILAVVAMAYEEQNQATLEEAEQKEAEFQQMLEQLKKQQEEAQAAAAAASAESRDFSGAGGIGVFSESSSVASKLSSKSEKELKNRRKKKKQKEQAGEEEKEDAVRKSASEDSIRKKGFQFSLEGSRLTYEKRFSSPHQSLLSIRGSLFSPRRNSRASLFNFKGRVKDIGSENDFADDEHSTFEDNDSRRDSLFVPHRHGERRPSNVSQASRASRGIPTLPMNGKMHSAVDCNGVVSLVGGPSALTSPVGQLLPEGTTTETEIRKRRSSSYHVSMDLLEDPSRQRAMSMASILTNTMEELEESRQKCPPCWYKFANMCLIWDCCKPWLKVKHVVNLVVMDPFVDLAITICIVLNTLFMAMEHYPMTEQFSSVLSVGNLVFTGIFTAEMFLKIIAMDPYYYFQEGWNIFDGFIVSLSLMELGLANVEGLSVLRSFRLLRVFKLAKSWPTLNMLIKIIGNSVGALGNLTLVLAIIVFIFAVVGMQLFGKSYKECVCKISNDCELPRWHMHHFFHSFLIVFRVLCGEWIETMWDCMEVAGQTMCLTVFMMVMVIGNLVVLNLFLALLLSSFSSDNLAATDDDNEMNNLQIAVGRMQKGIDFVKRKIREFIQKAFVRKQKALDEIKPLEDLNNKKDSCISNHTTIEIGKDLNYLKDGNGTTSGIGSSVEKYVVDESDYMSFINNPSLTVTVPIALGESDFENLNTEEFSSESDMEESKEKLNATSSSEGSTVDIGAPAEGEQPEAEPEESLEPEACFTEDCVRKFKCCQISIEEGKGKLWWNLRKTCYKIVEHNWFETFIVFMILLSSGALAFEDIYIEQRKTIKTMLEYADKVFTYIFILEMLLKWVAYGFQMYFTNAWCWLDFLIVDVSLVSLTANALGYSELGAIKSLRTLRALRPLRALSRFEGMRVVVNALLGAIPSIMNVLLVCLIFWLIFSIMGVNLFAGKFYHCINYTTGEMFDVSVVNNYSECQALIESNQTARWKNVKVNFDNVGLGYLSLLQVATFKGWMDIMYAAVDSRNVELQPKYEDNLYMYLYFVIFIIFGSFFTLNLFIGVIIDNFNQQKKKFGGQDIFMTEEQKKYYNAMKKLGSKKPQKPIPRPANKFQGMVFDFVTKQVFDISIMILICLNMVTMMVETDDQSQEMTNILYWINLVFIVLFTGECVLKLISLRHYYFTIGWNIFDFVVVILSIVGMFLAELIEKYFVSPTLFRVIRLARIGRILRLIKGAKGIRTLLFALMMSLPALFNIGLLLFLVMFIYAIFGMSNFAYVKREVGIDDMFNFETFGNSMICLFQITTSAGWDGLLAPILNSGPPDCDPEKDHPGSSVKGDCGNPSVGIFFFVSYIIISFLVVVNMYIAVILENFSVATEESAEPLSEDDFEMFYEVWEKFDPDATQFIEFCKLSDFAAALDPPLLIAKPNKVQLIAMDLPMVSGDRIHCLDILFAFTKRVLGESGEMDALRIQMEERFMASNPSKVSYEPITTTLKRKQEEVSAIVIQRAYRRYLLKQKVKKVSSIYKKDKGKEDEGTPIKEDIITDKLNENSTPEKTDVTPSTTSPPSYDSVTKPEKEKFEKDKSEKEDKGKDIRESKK
T2 sequence (P08104 whole entry, looked up, other chains not shown): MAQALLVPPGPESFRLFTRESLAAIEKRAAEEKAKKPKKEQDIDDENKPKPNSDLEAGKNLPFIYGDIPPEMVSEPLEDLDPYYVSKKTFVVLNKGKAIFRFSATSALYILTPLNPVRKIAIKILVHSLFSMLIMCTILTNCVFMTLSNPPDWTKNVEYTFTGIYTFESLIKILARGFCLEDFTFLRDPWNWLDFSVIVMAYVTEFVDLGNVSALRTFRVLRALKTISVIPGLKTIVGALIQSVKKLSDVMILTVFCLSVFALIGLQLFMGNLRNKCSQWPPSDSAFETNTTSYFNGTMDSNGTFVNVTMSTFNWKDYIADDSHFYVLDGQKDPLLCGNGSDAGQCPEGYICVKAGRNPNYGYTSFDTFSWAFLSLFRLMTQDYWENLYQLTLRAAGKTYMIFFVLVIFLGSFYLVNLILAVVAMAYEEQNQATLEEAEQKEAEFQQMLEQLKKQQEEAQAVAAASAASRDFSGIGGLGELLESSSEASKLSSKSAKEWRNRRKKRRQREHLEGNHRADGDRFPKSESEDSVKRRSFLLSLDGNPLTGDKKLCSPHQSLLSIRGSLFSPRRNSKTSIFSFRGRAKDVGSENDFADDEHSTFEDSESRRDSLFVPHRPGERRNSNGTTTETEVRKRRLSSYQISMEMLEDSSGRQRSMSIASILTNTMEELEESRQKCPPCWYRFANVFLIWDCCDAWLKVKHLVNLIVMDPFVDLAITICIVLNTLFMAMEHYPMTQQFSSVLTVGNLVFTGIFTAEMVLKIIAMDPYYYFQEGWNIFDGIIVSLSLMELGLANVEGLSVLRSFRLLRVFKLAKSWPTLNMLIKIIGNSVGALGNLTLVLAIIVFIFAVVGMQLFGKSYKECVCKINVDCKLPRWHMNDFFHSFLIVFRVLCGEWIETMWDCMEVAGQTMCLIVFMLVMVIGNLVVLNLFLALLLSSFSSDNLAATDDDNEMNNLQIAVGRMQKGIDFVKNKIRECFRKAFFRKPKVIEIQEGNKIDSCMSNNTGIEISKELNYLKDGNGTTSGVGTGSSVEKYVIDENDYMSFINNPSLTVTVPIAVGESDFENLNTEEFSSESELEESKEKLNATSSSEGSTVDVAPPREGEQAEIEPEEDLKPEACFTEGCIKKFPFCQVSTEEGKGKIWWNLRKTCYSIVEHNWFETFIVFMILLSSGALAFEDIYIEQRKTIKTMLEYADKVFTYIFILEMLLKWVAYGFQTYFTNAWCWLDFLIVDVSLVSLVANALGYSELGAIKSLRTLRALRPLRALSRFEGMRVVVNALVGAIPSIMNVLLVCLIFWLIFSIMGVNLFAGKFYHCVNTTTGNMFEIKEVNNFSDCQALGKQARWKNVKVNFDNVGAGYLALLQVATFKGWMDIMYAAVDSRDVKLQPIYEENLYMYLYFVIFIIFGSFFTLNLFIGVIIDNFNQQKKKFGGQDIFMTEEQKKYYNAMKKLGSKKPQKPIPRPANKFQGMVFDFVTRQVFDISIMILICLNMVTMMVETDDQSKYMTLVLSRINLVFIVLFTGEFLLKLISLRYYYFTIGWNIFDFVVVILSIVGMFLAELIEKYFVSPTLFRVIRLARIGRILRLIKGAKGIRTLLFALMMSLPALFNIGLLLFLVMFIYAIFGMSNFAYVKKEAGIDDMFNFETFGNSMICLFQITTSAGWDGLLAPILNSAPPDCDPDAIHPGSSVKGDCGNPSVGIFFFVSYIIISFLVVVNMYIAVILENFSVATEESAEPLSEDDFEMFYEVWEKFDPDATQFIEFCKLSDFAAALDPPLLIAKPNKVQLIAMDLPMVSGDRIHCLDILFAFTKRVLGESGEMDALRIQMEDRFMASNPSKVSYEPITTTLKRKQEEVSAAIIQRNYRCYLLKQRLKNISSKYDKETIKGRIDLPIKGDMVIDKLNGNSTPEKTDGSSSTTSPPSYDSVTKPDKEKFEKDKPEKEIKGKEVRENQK

| Compound | Ki [1] [nM] | ED50 (Mus musculus [2]; [13]) [mg/kg] | IC50 [3] | other results |
| --- | --- | --- | --- | --- |
| CC(CN1CCC2(C)C[C@@H]1Cc1c(O)cccc12)OCc1ccccc1 (stereo partly specified) | 47 | 2.2 | 255 nmol/L | – |
| CO[C@H](C)CN1CCC2(C)c3cccc(O)c3C[C@H]1C2(C)C | 10000 | – | > 10000 nmol/L | inhibition [4]: 48%; inhibition [5]: 42% |
| CO[C@@H](C)CN1CCC2(C)c3ccccc3C[C@@H]1C2(C)C | 4700 | – | ~ 10000 nmol/l | inhibition [5]: 52% |
| CO[C@@H](C)CN1CCC2(C)c3cccc(O)c3C[C@H]1C2(C)C | 10000 | – | > 10000 nmol/L | inhibition [4]: 52%; inhibition [5]: 25% |
| COC(C)CN1CCC2(C)c3cc(O)ccc3C[C@@H]1C2(C)C (stereo partly specified) | 6010 | – | > 10000 nmol/L | ED50 (Mus musculus [2]): 0.1 mg/kg; inhibition [5]: 29% |
| COC(C)CN1CCC2(C)c3c(O)cccc3C[C@@H]1C2(C)C (stereo partly specified) | 8990 | – | > 10000 nmol/L | inhibition [5]: 23% |
| C[C@@H](CN1CCC2(C)c3cccc(O)c3C[C@@H]1C2(C)C)OCc1ccccc1 | 43 | 6.1 | 322 nmol/L | Ki [6]: 660 nM l-1; Ki [7]: > 10000 nM l-1; Ki [8]: > 10000 nM l-1; Ki [9]: 449 nM l-1 |
| C[C@H](CN1CCC2(C)c3ccc(O)cc3C[C@H]1C2(C)C)Oc1ccccc1 | 864 | – | 6340 nmol/L | – |
| COc1ccc2c(c1)[C@]13CCCC[C@@H]1[C@H](C2)N(C)CC3 [DEXTROMETHORPHAN] | 4800 | – | > 10000 nmol/L | inhibition [5]: 5% |
| Cc1cccc(C)c1OCC(C)N (stereo unspecified) [MEXILETINE] | 22700 | – | 47000 nmol/L | – |
| COC(C)CN1CCC2(C)c3ccc(O)cc3C[C@@H]1C2(C)C (stereo partly specified) | > 10000 | – | > 10000 nmol/L | inhibition [4]: 45%; ED50 (Mus musculus [2]): 0.7 mg/kg; inhibition [5]: 21% |
| C[C@@H](CN1CCC2(C)c3ccc(O)cc3C[C@@H]1C2(C)C)Oc1ccccc1 | 149 | > 30 | 5799 nmol/L | Animals (Mus musculus [10]): 0% |
| CO[C@@H](C)CN1CCC2(C)c3cccc(O)c3C[C@@H]1C2(C)C | 783 | – | 3190 nmol/L | ED50 (Mus musculus [2]): 1 mg/kg |
| C[C@H](CN1CCC2(C)c3cccc(O)c3C[C@H]1C2(C)C)OCc1ccccc1 | 1490 | > 100 | 3772 nmol/L | Mice (Mus musculus [10]): 40% |
| Cc1ccc(-c2nc(CN3CCN(C(c4ccccc4)c4ccccc4)CC3)c(C)[nH]2)cc1 [LIFARIZINE] | 259 | – | 494 nmol/L | – |
| C[C@H](CN1CCC2(C)c3ccc(O)cc3C[C@@H]1C2(C)C)Oc1ccccc1 | 662 | – | 6024 nmol/L | – |

| Compound | Ki [1] [nM] | ED50 (Mus musculus [2]; [13]) [mg/kg] | IC50 [3] | other results |
| --- | --- | --- | --- | --- |
| C[C@@H](CN1CCC2(C)c3cccc(O)c3C[C@@H]1C2(C)C)OCC1CCCCC1 | 208 | > 30 | 975 nmol/L | Mice (Mus musculus [10]): 0% |
| CN(c1nc2ccccc2s1)C1CCN(C[C@H](O)COc2ccc(F)c(F)c2)CC1 [LUBELUZOLE] | 203 | – | – | – |
| C[C@@H](CN1CCC2(C)c3cccc(O)c3C[C@H]1C2(C)C)OCc1ccccc1 | 1330 | > 100 | 1289 nmol/L | Mice (Mus musculus [10]): 40% |
| C[C@H](CN1CCC2(C)c3cccc(O)c3C[C@@H]1C2(C)C)OCC1CCCCC1 | 241 | – | 1481 nmol/L | ED50 (Mus musculus [11]): > 30 mg/kg; Mice (Mus musculus [10]): 0% |
| C[C@H](CN1CCC2(C)c3ccc(O)cc3C[C@H]1C2(C)C)OCc1ccccc1 | 1230 | > 100 | 2676 nmol/L | Mice (Mus musculus [10]): 30% |
| C[C@@H](CN1CCC2(C)c3ccc(O)cc3C[C@@H]1C2(C)C)OCc1ccccc1 | 312 | 10.1 | 2300 nmol/L | – |
| C[C@@H](CN1CCC2(C)c3ccc(O)cc3C[C@H]1C2(C)C)Oc1ccccc1 | 1530 | > 100 | 6464 nmol/L | Animals (Mus musculus [10]): 0% |
| CC1[C@H]2Cc3c(O)cccc3C1(C)CCN2C[C@H](C)OCc1ccccc1 (stereo partly specified) | 54 | 2.4 | 134 nmol/L | – |
| C[C@@H](CN1CCC2(C)c3ccc(O)cc3C[C@H]1C2(C)C)OCc1ccccc1 | 1870 | > 100 | 4516 nmol/L | Mice (Mus musculus [10]): 30% |
| CC1[C@H]2Cc3c(O)cccc3C1(C)CCN2C[C@@H](C)OCc1ccccc1 (stereo partly specified) | 153 | 3.1 | 452 nmol/L | – |
| CO[C@H](C)CN1CCC2(C)c3cccc(O)c3C[C@@H]1C2(C)C | 3310 | – | 4153 nmol/L | ED50 (Mus musculus [2]): 0.8 mg/kg |
| C[C@H](CN1CCC2(C)c3ccc(O)cc3C[C@@H]1C2(C)C)OCc1ccccc1 | 382 | 35.3 | 3177 nmol/L | – |
| CC12CCN(CCOCc3ccccc3)[C@H](Cc3c(O)cccc31)C2(C)C | 20 | 2.1 | 379 nmol/L | Ki [12]: > 10000 nM l-1; Ki [6]: 217 nM l-1; Ki [7]: > 10000 nM l-1; Ki [9]: 60 nM l-1 |
| CC12CCN(CCc3ccccc3)[C@@H](Cc3cc(O)ccc31)C2(C)C | 1290 | – | 5029 nmol/L | – |
| C[C@H](CN1CCC2(C)c3cccc(O)c3C[C@@H]1C2(C)C)OCc1ccccc1 | 114 | 9.4 | 922 nmol/L | Ki [6]: 391 nM l-1; Ki [7]: > 10000 nM l-1; Ki [8]: > 10000 nM l-1; Ki [9]: 500 nM l-1 |
